The values that follow come from ChEMBL document CHEMBL1126036, “Quinolone antibacterial agents. Synthesis and structure-activity relationships of a series of amino acid prodrugs of racemic and chiral 7-(3-amino-1-pyrrolidinyl)quinolones. Highly soluble quinolone prodrugs with in vivo pseudomonas activity” (J Med Chem, 1992).

In data set [1] the test system is Mus musculus. As to the kind of experiment: In vivo potency against acute systemic infection in mouse caused by Pseudomonas aeruginosa UI-18 on oral administration by gavage. The settings on record: read-out: PD50. Format: functional. The method in brief:
(§1)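 Acute systemic mouse infection. A single oral dose was given by gavage at the time of challenge. Potency is reported as the median protective dose (PD50, mg/kg), determined by earlier published methods.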

The nature of data set [2]: Solubility (in 0.1 N HCl). In kind it is physicochemical. The settings on record: read-out: S. An outline of the steps:
(§2)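 Solubility was measured either from HPLC peak areas at equilibrium or by a conventional weight-per-volume method. All solutions were held for 24 h before measurement.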

For data set [3], the system named is Streptococcus pneumoniae. As to the kind of experiment: In vivo potency against acute systemic infection in mouse caused by Streptococcus pneumoniae SV-1 on subcutaneous injection. In kind it is functional. Conditions: sc, read-out: PD50. The method in brief: (§3)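 Acute systemic mouse infection. A single subcutaneous dose was injected at the time of challenge. Potency is reported as the median protective dose (PD50, mg/kg), determined by earlier published methods.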

In data set [4] the test system is Mus musculus. The data set can be described thus: In vivo potency against acute systemic infection in mouse caused by Pseudomonas aeruginosa. UI-18. on subcutaneous injection. The settings on record: sc, read-out: PD50. In kind it is functional. An outline of the steps:
as §3

For data set [5], the system named is Staphylococcus aureus. The data set can be described thus: In vitro antibacterial activity against gram positive Staphylococcus aureus UC76. Format: functional.
The subject of another data set is Klebsiella pneumoniae. The data set can be described thus: In vitro antibacterial activity against gram negative Klebsiella pneumoniae. MGH-2. In kind it is functional.
Data set [6] deals with Streptococcus pneumoniae. As to the kind of experiment: In vivo potency against acute systemic infection in mouse caused by Streptococcus pneumoniae SV-1 on oral administration by gavage. Format: functional. The settings on record: read-out: PD50. The method in brief:
as §1

Data set [7] can be described thus: Solubility (at pH 4). Format: physicochemical. The settings on record: buffer, read-out: S. An outline of the steps: as §2
Data set [8] has as its system Mus musculus. The data set can be described thus: In vivo potency against acute systemic infection in mouse caused by Streptococcus pyogenes C-203 on oral administration by gavage. Conditions: read-out: PD50. In kind it is functional. The method in brief:
as §1

The subject of data set [9] is Escherichia coli. The data set can be described thus: In vivo potency against acute systemic infection in mouse caused by Escherichia coli Vogel on oral administration by gavage. The settings on record: read-out: PD50. In kind it is functional. An outline of the steps: as §1
In the next data set the test system is Providencia rettgeri. As to the kind of experiment: In vitro antibacterial activity against gram negative Providencia rettgeri M-1771. In kind it is functional.
A further data set deals with Streptococcus pyogenes. As to the kind of experiment: In vitro antibacterial activity against gram positive Streptococcus pyogenes C-203. Format: functional.
Data set [10] deals with Staphylococcus aureus. The data set can be described thus: In vitro antibacterial activity against gram positive Staphylococcus aureus H-228. Format: functional.
Data set [11] is described as follows: Aqueous solubility. In kind it is physicochemical. Conditions: read-out: S. An outline of the steps:
as §2

Data set [12] concerns Escherichia coli. The data set can be described thus: In vivo potency against acute systemic infection in mouse caused by Escherichia coli vogel on subcutaneous injection. In kind it is functional. The settings on record: sc, read-out: PD50. The method in brief: as §3
The subject of another data set is Enterococcus faecalis. As to the kind of experiment: In vitro antibacterial activity against gram positive Enterococcus faecalis MGH-2. Format: functional.
In data set [13] the target is DNA gyrase (Escherichia coli) (UniProt P0AES6+P0AES4). As to the kind of experiment: In vitro concentration inhibiting DNA gyrase induced cleavage in Escherichia coli H560. In kind it is functional. The method in brief:
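DNA gyrase test run as described in earlier work. The value is the drug concentration (µg/mL) needed to cause DNA cleavage.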

The test system of a further data set is Enterobacter cloacae. As to the kind of experiment: In vitro antibacterial activity against gram negative Enterobacter cloacae MA 2646. In kind it is functional.
Data set [14] relates to Escherichia coli. The data set can be described thus: In vitro antibacterial activity against gram negative Escherichia coli Vogel. In kind it is functional.
Data set [15] deals with Streptococcus pneumoniae. As to the kind of experiment: In vitro antibacterial activity against gram positive Streptococcus pneumoniae SV-1. Format: functional.
In a further data set the test system is Pseudomonas aeruginosa. As to the kind of experiment: In vitro antibacterial activity against gram negative Pseudomonas aeruginosa UI-18. Format: functional.
Data set [16] concerns Mus musculus. The data set can be described thus: In vivo potency against acute systemic infection in mouse caused by Streptococcus pyogenes C-203 on subcutaneous injection. Format: functional. The settings on record: sc, read-out: PD50. The method in brief: as §3

Values after ≈ are worked out from the molar mass of the structure shown.

For orientation: MIC means the least concentration at which growth counts as inhibited. Read a low MIC as greater potency. For `C[C@H](N)C(=O)N[C@H]1CCN(c2nc3c(cc2F)c(=O)c(C(=O)O)cn3C2CC2)C1.Cl.O`, the ED50 with Mus musculus [1] was determined as 3 mg/kg; in the data set on Streptococcus pneumoniae [3], 12 mg/kg; in the data set on Mus musculus [4] it was 2 mg/kg; in the data set with Streptococcus pneumoniae [6], 25 mg/kg; in the data set on Mus musculus [8] it was 22 mg/kg; in the data set on Escherichia coli [9], 1.3 mg/kg. The ED50 in the data set on Escherichia coli [12] was 0.4 mg/kg; in the data set on Mus musculus [16] it was 10 mg/kg. Also, the solubility in data set [2] was > 350000 µg/mL; in [7], > 350000 µg/mL; in [11] (pH 7.4 phosphate buffer), 20 µg/mL; in [11] (water (aqueous)), > 350000 µg/mL. In addition, the MIC was 0.8 µg/mL against Staphylococcus aureus [5]; 1.6 µg/mL with Klebsiella pneumoniae; 3.1 µg/mL in the data set with Providencia rettgeri; 0.8 µg/mL in the data set with Streptococcus pyogenes; 3.1 µg/mL in the data set with Staphylococcus aureus [10]; 1.6 µg/mL with Enterococcus faecalis. In addition, the MIC with Enterobacter cloacae is 0.8 µg/mL; with Escherichia coli [14], 0.8 µg/mL; against Streptococcus pneumoniae [15] it was 0.8 µg/mL; in the data set on Pseudomonas aeruginosa, 3.1 µg/mL. The Cleavage in [13] is 5 µg/mL.

As to `NC(=O)CC[C@H](N)C(=O)NC1CCN(c2nc3c(cc2F)c(=O)c(C(=O)O)cn3C2CC2)C1` (stereo partly drawn), the solubility in data set [2] was determined as 1400 µg/mL (≈ 3040 µM); in data set [7] it was 3100 µg/mL (≈ 6730 µM); in data set [11] (pH 7.4 phosphate buffer) it was 50 µg/mL (≈ 109 µM); in [11] (water (aqueous)) it was 6100 µg/mL (≈ 13200 µM). For the same compound, the minimum inhibitory concentration (MIC) was 0.8 µg/mL (≈ 1.74 µM) in the data set with Staphylococcus aureus [5]; 12.5 µg/mL (≈ 27.1 µM) in the data set with Klebsiella pneumoniae; 25 µg/mL (≈ 54.3 µM) against Providencia rettgeri; 12.5 µg/mL (≈ 27.1 µM) against Streptococcus pyogenes; 3.1 µg/mL (≈ 6.73 µM) in the data set on Staphylococcus aureus [10]; 6.3 µg/mL (≈ 13.7 µM) against Enterococcus faecalis. The MIC with Enterobacter cloacae was 6.3 µg/mL (≈ 13.7 µM); against Escherichia coli [14] it was 6.3 µg/mL (≈ 13.7 µM); with Streptococcus pneumoniae [15], 12.5 µg/mL (≈ 27.1 µM); against Pseudomonas aeruginosa, > 25 µg/mL. Also, the ED50 in the data set with Escherichia coli [9] came to 4.8 mg/kg; in the data set with Escherichia coli [12], 0.4 mg/kg. The Cleavage in data set [13] was 5 µg/mL.

Regarding `N[C@H]1CCN(c2nc3c(cc2F)c(=O)c(C(=O)O)cn3C2CC2)C1`, the ED50 came out at 4 mg/kg in the data set on Mus musculus [1]; 14 mg/kg in the data set with Streptococcus pneumoniae [3]; 2 mg/kg in the data set on Mus musculus [4]; 19 mg/kg with Streptococcus pneumoniae [6]; 19 mg/kg in the data set on Mus musculus [8]; 0.8 mg/kg in the data set with Escherichia coli [9]. In addition, the ED50 was 0.4 mg/kg in the data set with Escherichia coli [12] and 9 mg/kg in the data set with Mus musculus [16]. The MIC was determined as 0.013 µg/mL (≈ 0.0391 µM) with Staphylococcus aureus [5]; 0.013 µg/mL (≈ 0.0391 µM) with Klebsiella pneumoniae; 0.025 µg/mL (≈ 0.0752 µM) in the data set with Providencia rettgeri; 0.05 µg/mL (≈ 0.15 µM) in the data set with Streptococcus pyogenes; 0.05 µg/mL (≈ 0.15 µM) against Staphylococcus aureus [10]; 0.1 µg/mL (≈ 0.301 µM) against Enterococcus faecalis. Further, the MIC against Enterobacter cloacae is 0.013 µg/mL (≈ 0.0391 µM); against Escherichia coli [14], 0.006 µg/mL (≈ 0.0181 µM); against Streptococcus pneumoniae [15], 0.05 µg/mL (≈ 0.15 µM); in the data set with Pseudomonas aeruginosa, 0.1 µg/mL (≈ 0.301 µM). Also, the Cleavage in [13] was 0.25 µg/mL.

Regarding `C[C@@H](N)C(=O)NC1CCN(c2nc3c(cc2F)c(=O)c(C(=O)O)cn3C2CC2)C1.Cl.O` (stereo partly drawn), the solubility in [2] was 189000 µg/mL; in data set [7], 262000 µg/mL; in data set [11] (pH 7.4 phosphate buffer), 60 µg/mL; in [11] (water (aqueous)), > 250000 µg/mL. The ED50 is 3 mg/kg in the data set with Streptococcus pneumoniae [3], > 100 mg/kg with Streptococcus pneumoniae [6], 22.5 mg/kg with Escherichia coli [9] and 5.1 mg/kg in the data set with Escherichia coli [12]. Also, the MIC against Staphylococcus aureus [5] came out at 0.05 µg/mL; against Klebsiella pneumoniae, 0.8 µg/mL; in the data set with Providencia rettgeri, 1.6 µg/mL; against Streptococcus pyogenes it was 0.013 µg/mL; in the data set on Staphylococcus aureus [10], 0.4 µg/mL; with Enterococcus faecalis, 0.2 µg/mL. The MIC stood at 0.8 µg/mL in the data set with Enterobacter cloacae, 0.8 µg/mL against Escherichia coli [14], 0.25 µg/mL against Streptococcus pneumoniae [15] and 1.6 µg/mL against Pseudomonas aeruginosa. Also, the Cleavage in data set [13] came to 2.5 µg/mL.

`N[C@@H]1CCN(c2nc3c(cc2F)c(=O)c(C(=O)O)cn3C2CC2)C1`: the ED50 in the data set with Streptococcus pneumoniae [3] turned out to be 34 mg/kg; in the data set with Streptococcus pneumoniae [6], 45 mg/kg; in the data set with Escherichia coli [9] it was 0.5 mg/kg; in the data set on Escherichia coli [12], 0.4 mg/kg. Also, the MIC stood at 0.05 µg/mL (≈ 0.15 µM) in the data set on Staphylococcus aureus [5]; 0.025 µg/mL (≈ 0.0752 µM) in the data set with Klebsiella pneumoniae; 0.05 µg/mL (≈ 0.15 µM) in the data set on Providencia rettgeri; 0.2 µg/mL (≈ 0.602 µM) in the data set with Streptococcus pyogenes; 0.2 µg/mL (≈ 0.602 µM) against Staphylococcus aureus [10]; 0.2 µg/mL (≈ 0.602 µM) against Enterococcus faecalis. In addition, the MIC came to 0.025 µg/mL (≈ 0.0752 µM) in the data set on Enterobacter cloacae, 0.013 µg/mL (≈ 0.0391 µM) against Escherichia coli [14], 0.1 µg/mL (≈ 0.301 µM) against Streptococcus pneumoniae [15] and 0.4 µg/mL (≈ 1.2 µM) in the data set on Pseudomonas aeruginosa. This compound returned a Cleavage in data set [13] of 0.5 µg/mL.
